MDM2 E3 inh: Mdm2 E3 ligase (human) inhibition; 210,000 compounds, 0.11% hits; signal enhancement, % at 5 µM; cell-based MDM2 ubiquitination luciferase reporter, 2 h; 0 = plate control, 100 = twice control, blank-subtracted; Q00987;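 active means signal enhancement of 30% or more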;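 further: luminescence tracks abundance of the self-degrading MDM2-luciferase fusion protein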
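Material: Stable MDM2–luciferase fusion reporter cells | Amount: 2000 cells seeded into each well | Dosing: One concentration, 5 µM, with 0.2% DMSO | Incubation: 4 h cell settling then 2 h compound exposure, 37 °C | Measured by: Luciferase luminescence | Read-out basis: % enhancement relative to plate controls after blank subtraction | Benchmarks: Control and blank well means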
Wee1 degr inh: human Wee1 degradation inhibition, primary screen; reporter increase, % at 5 µM; HeLa Luc-Wee1K328M stability, luciferase luminescence; 100% = proteasome inhibitor MG132 effect; P30291; 220,000 compounds, 1.2% hits;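 active means activation above the mean of all tested compounds plus 3 SD, set per screening run, cut at about 8.8% in these data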;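 further: cells exposed to compound for 20 h before luminescence read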
STAT1 activator: increases IFN-gamma driven STAT1 reporter signal; activation (% of control), % at 5.5 µM; NIH 3T3 STAT1-luciferase reporter, luminescence; 100% = IFN-gamma alone, no compound; 200,000 compounds, 2.6% hits; AID 932;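 active means activation above the screen-wide mean activation plus 3 SD, cut at about 130% in these data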
APP 5'UTR act: APP 5'UTR luciferase reporter activation. SH-SY5Y APP 5'UTR luciferase reporter, luminescence; zero percent = DMSO vehicle wells. activation, % at 2 µM. 190,000 compounds, 1% hits. AID 1276;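 active means activation above a set limit, based on mean plus 3 SD of controls, cut at about 140% in these data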
NF-kB neuron act: raises NF-kB expression in human neuronal cells | NF-kB reporter expression; hits give high values | fold change at 12.5 µM | 190,000 compounds, 1.6% hits | AID 1239; in the data active means fold change above about 3.3
p97 inhibitor: blocks human p97 ATPase activity | 220,000 compounds, 0.42% hits | recombinant p97 ATPase, Kinase-Glo ATP luminescence, 3 h | inhibition, % at 8 µM | P55072; in the data active means inhibition above about 15%
Target sequence (P55072 whole entry, looked up): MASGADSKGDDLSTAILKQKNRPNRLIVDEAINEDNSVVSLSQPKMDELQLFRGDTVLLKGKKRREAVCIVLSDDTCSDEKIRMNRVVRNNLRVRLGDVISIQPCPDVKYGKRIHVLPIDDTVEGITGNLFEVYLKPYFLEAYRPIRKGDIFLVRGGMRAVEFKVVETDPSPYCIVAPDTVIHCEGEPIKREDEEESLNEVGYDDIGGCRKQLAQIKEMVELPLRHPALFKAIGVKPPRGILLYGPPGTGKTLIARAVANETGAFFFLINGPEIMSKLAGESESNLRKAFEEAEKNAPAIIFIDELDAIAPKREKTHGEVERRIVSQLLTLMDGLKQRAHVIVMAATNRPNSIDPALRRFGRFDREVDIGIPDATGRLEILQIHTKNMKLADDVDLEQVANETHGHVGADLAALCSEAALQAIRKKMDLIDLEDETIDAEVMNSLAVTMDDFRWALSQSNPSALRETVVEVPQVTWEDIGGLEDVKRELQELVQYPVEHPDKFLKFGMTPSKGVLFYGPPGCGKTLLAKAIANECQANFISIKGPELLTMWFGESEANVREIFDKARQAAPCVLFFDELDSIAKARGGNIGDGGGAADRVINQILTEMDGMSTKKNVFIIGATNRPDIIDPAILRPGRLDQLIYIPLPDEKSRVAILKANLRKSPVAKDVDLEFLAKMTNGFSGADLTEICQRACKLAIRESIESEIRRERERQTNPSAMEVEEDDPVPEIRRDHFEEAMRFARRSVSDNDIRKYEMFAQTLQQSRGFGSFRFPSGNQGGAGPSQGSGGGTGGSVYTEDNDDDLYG
Hits are given with their value. Sampled rows, rich in hits. Any-hit rate of the full collection: about 4.6%.

Results for O=C(CN1C(=O)CC(c2ccccc2)S(=O)(=O)c2ccccc21)N1CCCC1 (stereo not drawn) ?
MDM2 E3 inh: inactive; Wee1 degr inh: inactive; STAT1 activator: inactive; APP 5'UTR act: inactive; NF-kB neuron act: inactive; p97 inhibitor: inactive

Results for CCOC(=O)c1nn(-c2ccc(C)cc2)cc1C(=O)c1ccccc1 ?
MDM2 E3 inh: inactive; Wee1 degr inh: inactive; STAT1 activator: 144; APP 5'UTR act: 145; NF-kB neuron act: 6.6; p97 inhibitor: inactive

How did NC(=O)N/N=C/c1cccc(OCc2ccc(F)cc2)c1 do in these assays?
MDM2 E3 inh: inactive; Wee1 degr inh: inactive; STAT1 activator: inactive; APP 5'UTR act: inactive; NF-kB neuron act: inactive; p97 inhibitor: inactive

What do the screens show for `CCCCC(O)(CCCC)C(=O)NN(C(=O)OCC)c1ccccc1`?
MDM2 E3 inh: inactive; Wee1 degr inh: inactive; STAT1 activator: inactive; APP 5'UTR act: inactive; NF-kB neuron act: inactive; p97 inhibitor: inactive

What do the screens show for `Cc1ccc(-c2csc(C(C#N)=C3CCCC3)n2)cc1`?
MDM2 E3 inh: inactive; Wee1 degr inh: inactive; STAT1 activator: inactive; APP 5'UTR act: inactive; NF-kB neuron act: inactive; p97 inhibitor: inactive

How did Cc1nc2ccccc2nc(=O)c1NNc1ccccc1 do in these assays?
Wee1 degr inh: inactive; STAT1 activator: 129.3; APP 5'UTR act: inactive; NF-kB neuron act: inactive; p97 inhibitor: inactive

How did O=C(Nc1nc2ccc(Cl)cc2s1)c1ccco1 do in these assays?
MDM2 E3 inh: inactive; Wee1 degr inh: inactive; STAT1 activator: inactive; APP 5'UTR act: inactive; NF-kB neuron act: 7.3; p97 inhibitor: inactive

How did O=C(CCCOc1ccccc1)N1CCN(c2ccccn2)CC1 do in these assays?
MDM2 E3 inh: inactive; Wee1 degr inh: inactive; STAT1 activator: 129.3; APP 5'UTR act: 152.6; NF-kB neuron act: inactive; p97 inhibitor: inactive

How did COc1cc(C2C3=C(Nc4nc(N)[nH]c(=O)c42)c2ccccc2C3=O)ccc1O (stereo not drawn) do in these assays?
Wee1 degr inh: inactive; p97 inhibitor: inactive

Results for O=C(CCCOc1ccccc1)Nc1ncccn1 ?
MDM2 E3 inh: inactive; Wee1 degr inh: inactive; STAT1 activator: inactive; APP 5'UTR act: inactive; NF-kB neuron act: inactive; p97 inhibitor: inactive

What do the screens show for `Cc1ccc(C(=O)O/N=C(\N)c2cccc([N+](=O)[O-])c2)cc1`?
MDM2 E3 inh: inactive; Wee1 degr inh: inactive; STAT1 activator: 147; APP 5'UTR act: 158; NF-kB neuron act: 3.8; p97 inhibitor: inactive

Results for O=c1c(Br)c(NCc2ccccc2)cnn1-c1ccc(F)cc1 ?
MDM2 E3 inh: inactive; Wee1 degr inh: inactive; STAT1 activator: 129; APP 5'UTR act: inactive; NF-kB neuron act: inactive; p97 inhibitor: inactive

Results for COc1ccc(OC)c(NC(=O)CSc2ncccc2C(=O)O)c1 ?
MDM2 E3 inh: inactive; Wee1 degr inh: inactive; STAT1 activator: inactive; APP 5'UTR act: inactive; NF-kB neuron act: inactive; p97 inhibitor: inactive

How did COc1cc(/C=C(\C#N)c2ccccn2)ccc1OCc1ccccc1 do in these assays?
MDM2 E3 inh: inactive; Wee1 degr inh: inactive; STAT1 activator: inactive; APP 5'UTR act: inactive; NF-kB neuron act: inactive; p97 inhibitor: inactive

Results for COn1c(C)c(C)c2c3nonc3ccc21 ?
MDM2 E3 inh: inactive; Wee1 degr inh: inactive; p97 inhibitor: 18.8

What do the screens show for `Cc1c(C(=O)NN2CCOCC2)oc2c1ccc1ccccc12`?
MDM2 E3 inh: inactive; Wee1 degr inh: inactive; STAT1 activator: inactive; APP 5'UTR act: inactive; NF-kB neuron act: inactive; p97 inhibitor: inactive

How did Cc1ccc(NC(=O)N2CCc3ccccc32)cc1C do in these assays?
MDM2 E3 inh: inactive; Wee1 degr inh: inactive; STAT1 activator: inactive; APP 5'UTR act: 160; NF-kB neuron act: 9.2; p97 inhibitor: inactive

Results for COc1ccc(-c2[nH]ncc2N=Nc2ccccc2)cc1 ?
MDM2 E3 inh: inactive; Wee1 degr inh: inactive; STAT1 activator: 129.8; APP 5'UTR act: inactive; NF-kB neuron act: inactive; p97 inhibitor: inactive

What do the screens show for `COc1ccc(C2C(C(=O)Nc3ccc(OC)c(OC)c3)c3ccccc3C(=O)N2C)cc1` (stereo not drawn)?
MDM2 E3 inh: inactive; Wee1 degr inh: inactive; STAT1 activator: inactive; APP 5'UTR act: inactive; NF-kB neuron act: inactive; p97 inhibitor: inactive

Results for Cc1c(C(=O)C(=O)NCc2ccco2)c2ccccc2n1C ?
MDM2 E3 inh: inactive; Wee1 degr inh: inactive; STAT1 activator: inactive; APP 5'UTR act: inactive; NF-kB neuron act: inactive; p97 inhibitor: inactive

Assay outcomes: PubChem, several laboratories
